For orientation: Km means the substrate concentration at which the rate is half of its maximum. The Vmax is the rate approached at saturating substrate.

Holding throughout (type): ADME
The target of data set [1] is T1, UDP-glucuronosyltransferase 2B7 (Homo sapiens, UniProt P16662).
T1 sequence (P16662 whole entry): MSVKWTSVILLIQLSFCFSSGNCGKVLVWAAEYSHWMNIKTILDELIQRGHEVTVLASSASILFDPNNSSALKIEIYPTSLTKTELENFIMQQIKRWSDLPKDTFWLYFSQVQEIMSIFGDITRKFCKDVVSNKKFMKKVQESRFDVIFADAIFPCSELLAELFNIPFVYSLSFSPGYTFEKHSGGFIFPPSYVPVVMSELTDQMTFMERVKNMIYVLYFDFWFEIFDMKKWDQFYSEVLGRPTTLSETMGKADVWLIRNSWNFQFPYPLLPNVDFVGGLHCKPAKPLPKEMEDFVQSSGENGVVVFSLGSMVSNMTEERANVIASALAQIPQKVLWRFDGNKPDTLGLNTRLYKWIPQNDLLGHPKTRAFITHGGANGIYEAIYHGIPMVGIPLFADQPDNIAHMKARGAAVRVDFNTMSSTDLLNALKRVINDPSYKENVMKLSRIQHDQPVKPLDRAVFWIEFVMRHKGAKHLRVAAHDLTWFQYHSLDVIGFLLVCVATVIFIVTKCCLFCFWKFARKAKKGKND
The experiment in a line: Drug metabolism assessed as recombinant human C-terminal His-tagged UGT2B7-mediated 13-epiestradiol-17-glucuronide formation at 200 uM after 15 to 60 mins by HPLC analysis in presence of UDPGA. The following applies: recombinant enzyme. Summed up: (§1)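 Screening at a single substrate concentration of 200 μM, in triplicate. The reaction used 5 or 50 µg of UGT-enriched insect cell membranes in 50 mM phosphate pH 7.4 with 10 mM MgCl₂ and 5 mM UDPGA, 10% final DMSO. Incubation was 15–60 min at 37°C. Perchloric acid stopped the reaction and supernatants were analysed by HPLC. Controls lacked UDPGA. Rates were normalized to relative UGT expression level.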

Data set [2] addresses T1, UDP-glucuronosyltransferase 2B7. Kind of data set: Drug metabolism assessed as recombinant human C-terminal His-tagged UGT2B7-mediated 16-epiestriol-16-glucuronide formation at 5 mg after 5 hrs by NMR spectroscopic analysis in presence of UDPGA.
The target in data set [3] is T2, UDP-glucuronosyltransferase 2B4 (Homo sapiens, UniProt P06133).
T2 sequence (P06133 whole entry): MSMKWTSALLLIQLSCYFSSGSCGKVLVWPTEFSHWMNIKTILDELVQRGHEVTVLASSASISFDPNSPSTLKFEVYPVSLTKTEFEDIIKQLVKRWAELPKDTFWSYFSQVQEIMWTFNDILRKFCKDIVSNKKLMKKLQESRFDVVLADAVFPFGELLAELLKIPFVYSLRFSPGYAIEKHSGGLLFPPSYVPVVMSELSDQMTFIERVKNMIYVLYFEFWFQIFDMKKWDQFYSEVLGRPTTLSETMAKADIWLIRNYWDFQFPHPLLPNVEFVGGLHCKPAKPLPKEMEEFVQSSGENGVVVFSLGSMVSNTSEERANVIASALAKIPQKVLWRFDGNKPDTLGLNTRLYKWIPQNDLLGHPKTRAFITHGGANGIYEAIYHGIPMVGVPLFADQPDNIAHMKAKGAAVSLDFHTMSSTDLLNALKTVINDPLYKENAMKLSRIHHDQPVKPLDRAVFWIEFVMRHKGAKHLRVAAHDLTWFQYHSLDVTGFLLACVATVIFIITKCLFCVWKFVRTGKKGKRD
The experiment in a line: Drug metabolism assessed as recombinant human C-terminal His-tagged UGT2B4-mediated 16-epiestriol-16-glucuronide formation after 15 to 60 mins by Michaelis-Menten equation analysis in presence of UDPGA. The following applies: recombinant enzyme.

The nature of data set [4]: Drug metabolism in human intestine microsomes assessed as 16-epiestriol-16-glucuronide formation after 15 to 60 mins by Michaelis-Menten equation analysis in presence of UDPGA. Summed up:
(§2)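 Pooled human intestine microsomes (6 donors), 0.5 or 10 µg, with alamethicin at 5% of total protein. Incubated with 50 mM phosphate pH 7.4, 10 mM MgCl₂, 5 mM UDPGA and 10% DMSO for 15–60 min at 37°C. Each glucuronide regioisomer quantified by HPLC, in triplicate, with substrate consumption at or below 10%.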

Data set [5] has as its target T3, UDP-glucuronosyltransferase 1A4 (Homo sapiens, UniProt P22310).
T3 sequence (P22310 whole entry): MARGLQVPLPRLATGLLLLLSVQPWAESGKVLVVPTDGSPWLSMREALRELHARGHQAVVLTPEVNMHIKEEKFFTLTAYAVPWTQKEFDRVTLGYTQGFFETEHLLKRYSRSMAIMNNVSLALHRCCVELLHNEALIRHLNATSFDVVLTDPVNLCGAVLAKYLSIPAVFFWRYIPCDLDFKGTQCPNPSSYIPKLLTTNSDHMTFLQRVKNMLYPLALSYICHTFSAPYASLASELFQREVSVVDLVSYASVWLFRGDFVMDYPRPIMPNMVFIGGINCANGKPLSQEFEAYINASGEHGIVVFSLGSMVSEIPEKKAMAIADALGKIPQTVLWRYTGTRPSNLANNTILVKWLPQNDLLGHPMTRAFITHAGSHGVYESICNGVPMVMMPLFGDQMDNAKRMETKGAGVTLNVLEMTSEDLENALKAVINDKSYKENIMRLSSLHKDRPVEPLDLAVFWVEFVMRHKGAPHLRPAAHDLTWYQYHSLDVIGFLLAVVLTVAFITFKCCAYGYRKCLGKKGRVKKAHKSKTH
Kind of data set: Drug metabolism assessed as recombinant human C-terminal His-tagged UGT1A4-mediated estradiol-17-glucuronide formation at 200 uM after 15 to 60 mins by HPLC analysis in presence of UDPGA. The conditions noted are these: recombinant enzyme. The procedure, abridged: as §1

The target of data set [6] is T1, UDP-glucuronosyltransferase 2B7. Kind of data set: Drug metabolism assessed as recombinant human C-terminal His-tagged UGT2B7-mediated 17-epiestriol-17-glucuronide formation at 4 mg after 5 hrs by NMR spectroscopic analysis in presence of UDPGA. The conditions noted are these: recombinant enzyme. The procedure, abridged:
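Preparative biosynthesis: 4 mg 17-epiestriol with fresh UGT2B7-enriched insect-cell homogenate (about 500 mg total protein) in 25 ml. Contained 50 mM phosphate pH 7.4, 10 mM MgCl₂, 50 mM UDPGA and 10% DMSO. Glucuronides fractionated by HPLC with 0.1% HCOOH eluent and 280 nm UV, then concentrated and lyophilized for NMR.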

The target of data set [7] is T2, UDP-glucuronosyltransferase 2B4. Kind of data set: Drug metabolism assessed as recombinant human C-terminal His-tagged UGT2B4-mediated 17-epiestriol-17-glucuronide formation at 200 uM after 15 to 60 mins by HPLC analysis in presence of UDPGA. The following applies: recombinant enzyme. The procedure, abridged:
as §1

The nature of data set [8]: Drug metabolism in human intestine microsomes assessed as 17-epiestriol-17-glucuronide formation after 15 to 60 mins by Michaelis-Menten equation analysis in presence of UDPGA. The procedure, abridged: as §2

On to `C[C@@]12CC[C@@H]3c4ccc(O)cc4CC[C@H]3[C@@H]1CC[C@@H]2O`, for which the Drug metabolism result in data set [1] was “metabolite_detected”.

On to `C[C@]12CC[C@@H]3c4ccc(O)cc4CC[C@H]3[C@@H]1C[C@H](O)[C@@H]2O` [EPIESTRIOL], for which the Drug metabolism entry in data set [2] is “metabolite_detected”. Further, in data set [3], the Drug metabolism was 5 pmol/min/mg. Further, in data set [4], the Km was found to be 43 µM and the Vmax stood at 1480 pmol/min/mg.

In the case of `C[C@]12CC[C@@H]3c4ccc(O)cc4CC[C@H]3[C@@H]1CC[C@@H]2O` [ESTRADIOL], in data set [5], the Drug metabolism entry is “metabolite_detected”.

For the compound `C[C@]12CC[C@@H]3c4ccc(O)cc4CC[C@H]3[C@@H]1C[C@@H](O)[C@H]2O`, the Drug metabolism entry in data set [6] is on record as “metabolite_detected”. For the same compound, the Drug metabolism result in data set [7] is recorded as “metabolite_detected”. Also, in data set [8], the Km was 1.3 µM and the Vmax came to 1633 pmol/min/mg.

The values are drawn from ChEMBL document CHEMBL3525985, “Regiospecificity and stereospecificity of human UDP-glucuronosyltransferases in the glucuronidation of estriol, 16-epiestriol, 17-epiestriol, and 13-epiestradiol” (Drug Metab Dispos, 2013).
